CHRM5 antagonist: human M5 muscarinic receptor antagonists, primary screen, CHO cells, Fluo-8 calcium fluorescence. CHO-hM5 cells, ACh EC80. actives 0.59% (n = 360,000). Muscarinic acetylcholine receptor M5 (Homo sapiens), P08912. inhibition, % at 3 µM;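 active = inhibition above a per-plate cutoff, the mean of that plate's test compounds plus 3 SD, cut at about 27% in these data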
Target sequence (P08912 whole entry, looked up): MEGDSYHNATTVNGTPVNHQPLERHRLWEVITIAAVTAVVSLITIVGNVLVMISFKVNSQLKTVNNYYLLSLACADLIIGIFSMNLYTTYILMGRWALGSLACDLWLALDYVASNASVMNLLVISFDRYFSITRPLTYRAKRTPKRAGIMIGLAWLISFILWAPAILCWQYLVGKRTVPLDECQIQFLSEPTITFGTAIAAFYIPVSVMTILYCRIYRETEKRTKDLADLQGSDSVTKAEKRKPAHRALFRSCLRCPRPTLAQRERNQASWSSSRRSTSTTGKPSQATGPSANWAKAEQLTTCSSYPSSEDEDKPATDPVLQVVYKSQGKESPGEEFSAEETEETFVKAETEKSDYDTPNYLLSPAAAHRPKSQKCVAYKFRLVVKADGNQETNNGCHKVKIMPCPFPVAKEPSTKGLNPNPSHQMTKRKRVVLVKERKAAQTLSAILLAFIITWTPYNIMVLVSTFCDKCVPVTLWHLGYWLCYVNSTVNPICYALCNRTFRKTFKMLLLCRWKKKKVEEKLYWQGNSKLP
M5 PAM: human M5 muscarinic receptor positive allosteric modulators, primary screen, CHO-K1 cells, Fluo-8 calcium fluorescence. CHO-K1 hM5, ACh EC20 PAM; 0% = ACh EC20, 100% = ACh EC100. activation, % at 3 µM. Muscarinic acetylcholine receptor M5 (Homo sapiens), P08912. AID 624038, 2012. actives 0.3% (n = 360,000);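 active = activation above the run cutoff, the mean activation of all test compounds plus 3 SD, cut at about 18% in these data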
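system = human M5 receptor in CHO-K1 cells | reagent = EC20 acetylcholine as agonist stimulus | compound dosing = single-point, 3 µM nominal | incubation = Fluo-8 loading 80 min at 37 °C plus 30 min room temperature | detection = Fluo-8 calcium dye fluorescence, kinetic read | benchmarks = low control EC20 acetylcholine (0%), high control EC100 acetylcholine (100%)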
CHRM1 agonist: human M1 muscarinic receptor agonists, primary screen, Fluo-8 calcium fluorescence, CHO-K1 cells, HTS; actives 0.33% (n = 360,000); activation, % at 3 µM; Muscarinic acetylcholine receptor M1 (Homo sapiens), P11229; CHO-K1 hM1, agonist mode; 0% DMSO, 100% acetylcholine EC100;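 active = activation above the run's mean compound activation plus 3 SD, cut at about 16% in these data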;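 note: peak over basal fluorescence ratio within a 140 s kinetic read after compound addition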
CHRM5 agonist: human M5 muscarinic receptor agonists, primary screen, CHO-K1 cells, Fluo-8 calcium fluorescence | Muscarinic acetylcholine receptor M5 (Homo sapiens), P08912 | CHO-K1 hM5 cells; 0% DMSO wells, 100% maximal acetylcholine response | activation, % at 3 µM | actives 0.19% (n = 360,000) | AID 624037, 2012;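 active = activation above the run's mean over test compounds plus 3 SD, cut at about 23% in these data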;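 note: signal is peak over basal fluorescence ratio across the kinetic read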
M1 antag: human M1 muscarinic receptor antagonists, primary screen, CHO-K1 cells, Fluo-8 calcium fluorescence, 1536-well; Muscarinic acetylcholine receptor M1 (Homo sapiens), P11229; CHO-K1 hM1, ACh EC80 antagonist; inhibition, % at 3 µM; actives 1.3% (n = 360,000); AID 588852, 2011;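 active = percent inhibition above its own plate's cutoff, namely the mean of that plate's compound wells plus 3 SD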;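 note: peak over basal fluorescence ratio during 140 s after agonist addition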
CHRM1 PAM: human M1 muscarinic receptor positive allosteric modulators, primary screen, CHO-K1 cells, Fluo-8 calcium fluorescence, 1536-well | Muscarinic acetylcholine receptor M1 (Homo sapiens), P11229 | CHO-K1 hM1, ACh EC20; 0% = ACh EC20, 100% = maximal ACh | activation, % at 3 µM | actives 0.088% (n = 360,000); in the data active = activation above about 19%, passing the limit was not always enough
Numbers stand for hits; . = inactive; / = no result given. Most compounds without a hit are left out; they make up all but 2% or so of the library.

SMILES | CHRM5 antagonist | M5 PAM | CHRM1 agonist | CHRM5 agonist | M1 antag | CHRM1 PAM
C=C1CCCC2OC(CC3=CC4/C(C)=C/CC(C)CC(/C=C(\C)C(O)C5CC(O)C(O)C(CCC(O)/C=C/C(C)=C/CCC6=NCCC(C3)C64C)O5)OC(=O)CC3OC(C(O)C1)C(O)C3O)CC(O)C2O (centres undefined) | . | . | . | . | . | .
Cc1ccc(OCC(=O)Nc2ccc(S(=O)(=O)N3CCCCC3)cc2)c([N+](=O)[O-])n1 | . | . | . | . | 45 | .
CCOC(=O)c1sc(=S)n(-c2ccccc2)c1SC | . | . | . | . | 51.3 | .
CN1CCN(c2ccc(-c3ccnn3C(=O)Nc3cccc(C(F)(F)F)c3)cc2)CC1 | 28 | . | . | . | . | .
CCOC(=O)c1sc(=S)n(-c2ccccc2Cl)c1SC | . | . | . | . | 100.4 | .
CCC1(c2ccccc2)NC(=O)N(CC(=O)Nc2ccccc2N2CCCCC2)C1=O (centres undefined) | . | . | 37 | . | . | .
Cc1c2cnn(-c3ccccc3)c(=O)c2c(C)n1CCCC(=O)N1CCN(c2ncccn2)CC1 | . | . | . | . | . | .
CNC(=O)OCc1nc(SSC(C)(C)C)n(C)c1COC(=O)NC | . | . | . | . | . | .
O=C(Nc1ccc(N2CCN(C(=O)c3ccco3)CC2)c(Cl)c1)c1cc2ccccc2o1 | 30.5 | . | . | . | 37.3 | .
CCOC(=O)C1CCN(C(=S)Nc2cccc(C)c2)CC1 | . | . | . | . | . | .
O=C(c1ccoc1)N1CCC2(CCCN(Cc3ccc(F)c(F)c3)C2)C1 (centres undefined) | . | . | . | . | 55 | .
CCCC(C)C(=O)Nc1ncc(S(=O)(=O)c2ccc([N+](=O)[O-])cc2)s1 (centres undefined) | . | . | 40 | 49 | . | .
O=C(C(=O)N(Cc1ccccc1)Cc1ccccc1)c1c(-c2ccccc2)[nH]c2ccccc12 | . | . | . | . | . | .
O=C(Nc1ccccc1C(F)(F)F)N1CCCCCC1 | . | . | . | . | . | .
CC(C)Nc1ccc(C(CC(N)=O)NC(=O)c2ccc(Br)cc2)cc1[N+](=O)[O-] (centres undefined) | . | 19.9 | . | . | . | .
COc1ccc(C(=O)OCC(=O)NCCc2ccc(F)cc2)cc1S(=O)(=O)N1CCOCC1 | . | . | . | . | 33 | .
O=C(Nc1ccc(N2CCN(c3ccc(C(F)(F)F)cn3)CC2)nc1)c1cccs1 | . | . | . | . | . | .
COc1cc(NC(=O)c2cc(Cl)ccc2Cl)ccc1-c1cc2ccccc2oc1=O | . | . | . | . | . | .
CC(CN(C)C)CN1c2ccccc2Sc2ccccc21 (centres undefined) | 98 | . | . | . | 101 | .
CCOC(=O)C1=CCN(S(=O)(=O)c2ccccc2F)C1c1ccc(F)cc1 (centres undefined) | . | . | . | . | . | .
O=C(CN1CCN(C(=O)C2CCN(C(=O)/C=C/c3ccccc3)CC2)CC1)Nc1ccc(F)cc1 | . | . | . | . | . | .
COc1ccc(C(=O)NCCN2CCC(n3c(=O)[nH]c4ccccc43)CC2)cc1F | . | . | / | . | / | /
C=CCn1c(C)cc(C(=O)CSc2nc3ccccc3[nH]2)c1C | . | . | . | . | 39 | .
COc1cccc(S(=O)(=O)Nc2cccc(C(=O)N3CCCC3)c2)c1 | . | . | . | . | . | .
COC(=O)c1ccc(NC(=S)NCCc2ccccc2C)cc1 | . | . | . | . | . | .
SMILES | CHRM5 antagonist | M5 PAM | CHRM1 agonist | CHRM5 agonist | M1 antag | CHRM1 PAM
CCN(CCCNC(=O)C1CCN(S(=O)(=O)c2cccc3nonc23)CC1)Cc1ccccc1 | . | . | . | . | 47 | .
CC1(c2nnnn2-c2ccc3c(c2)OCCO3)CCC(=O)N1CCOc1ccccc1 (centres undefined) | . | . | / | . | / | /
COc1ccc(/C=C2\SC(=O)N(CC(=O)NCCC(C)C)C2=O)cc1OC | . | 19 | . | . | . | .
COc1cccc(-c2cnc(C(O)c3ccc(Cl)cc3)[nH]2)c1 (centres undefined) | . | . | . | . | . | .
Nc1nc2ccccc2cc1C(=O)NCCCCc1ccccc1 | 27.7 | . | / | . | / | /
CCCS(=O)(=O)N1CCN(CC2CC3C=CC2C3)CC1 (centres undefined) | . | . | 22 | . | . | .
COc1ccc(N2C(=O)c3ccccc3NC(=O)C2C(=O)NCc2ccco2)cc1 (centres undefined) | . | . | / | . | / | /
CC1=C(C)CC(C(=O)NC2CCN(C(C)C)CC2)C(C(=O)O)C1 (centres undefined) | 37 | . | . | . | 50 | .
CCCCC[C@@H](C)N1C[C@H](COCc2ccccc2)Oc2cc(N3CC[C@H](N(C)C)C3)ccc2S1(=O)=O | . | . | / | . | / | /
COc1cc(CN(C)CC2CCCN(CCc3cccc(C(F)(F)F)c3)C2)ccc1O (centres undefined) | . | . | . | . | 48.6 | .
CCN1CCN(c2ccc(N3CCN(S(=O)(=O)c4cccc([N+](=O)[O-])c4)CC3)nn2)CC1 | . | . | . | . | 34 | .
CCCCn1c(N)c(N(CCC(C)C)C(=O)c2cc(S(=O)(=O)N3CCOCC3)ccc2F)c(=O)[nH]c1=O | . | . | . | . | . | 21
CC1=C(C(=O)N(C(C)C)C(C)C)CC(CC(=O)NCc2cccs2)C(=O)N1CCCN1CCCC1=O (centres undefined) | . | . | . | . | . | .
O=C(Nc1ccccc1C(F)(F)F)N1CCN(C(c2ccccc2)c2ccccc2)CC1 | 30 | . | . | . | 44 | .
O=C(NC1CCCCC1)OC1CC2CC1[C@H]1CCCCN1C2=O (some centres undefined) | . | . | / | . | / | /
NCCC(=O)N1c2ccccc2Sc2ccccc21 | . | . | . | . | 41 | .
OCC1(Cc2ccccc2)CCN(Cc2cnn(-c3ccccc3F)c2)CC1 | . | . | . | . | . | .
Cc1ccccc1CNc1ncnc2cc(Cl)ccc12 | . | . | . | . | . | .
CCCNC(=O)c1cc(C2CCCCN2C(=O)c2cc(OC)c(C)c(OC)c2)on1 (centres undefined) | . | . | . | . | . | .
COCCn1c(=O)[nH]c2cc(C(=O)NC(C)C)ccc2c1=O | . | 24 | . | . | . | .
Cc1ccc(C)c(CNS(=O)(=O)c2c(C)[nH]c(C)c2C(=O)N2CCCCC2)c1 | . | 19.3 | . | . | . | .

Screening data as filed in PubChem BioAssay.
